# Laboratory results reported in ChEMBL document CHEMBL1131179, “Structural optimization affording 2-(R)-(1-(R)-3, 5-bis(trifluoromethyl)phenylethoxy)-3-(S)-(4-fluoro)phenyl-4- (3-oxo-1,2,4-triazol-5-yl)methylmorpholine, a potent, orally active, long-acting morpholine acetal human NK-1 receptor antagonist” (J Med Chem, 1998).
# Legend:
# Substance-P receptor = Substance-P receptor (Homo sapiens, UniProt P25103); test: Displacement of [125I]-labeled SP from the human Tachykinin receptor 1 expressed in CHO cells; format: cell-based
# Cavia porcellus [1] = test: Inhibition of resiniferatoxin-induced systemic vascular leakage in guinea pig (SYVAL) upon oral administration at 24 hr r; format: functional
# Procedure, shortened: (§1)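 Guinea pigs dosed orally 1 or 24 h before iv resiniferatoxin challenge (400 µL/kg over 30 s, penile vein), given 10 min after Evans Blue. Killed 10 min post-challenge. Bladder, trachea and esophagus dried (24 h, 65 °C) and extracted with plasma in formamide (65 °C, 24 h). Extravasation read at OD620-650 against plasma, as mg plasma/g dry tissue. n = 4-12 per point; ID50 by nonlinear least-squares regression of mean data.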
# Cavia porcellus [2] = test: Inhibition of resiniferatoxin-induced systemic vascular leakage in guinea pig (SYVAL) upon oral administration at 1 hr; format: functional; settings: read-out: ID50 (the source's name); procedure, shortened: as §1
# Gerbillinae [3] = test: Inhibition of GR 73632-induced foot tapping in gerbils upon intravenous administration of compound; format: functional; settings: read-out: ID50 (the source's name)
# Procedure, shortened: (§2)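 Male or female Mongolian gerbils (35–70 g) under isoflurane/oxygen anaesthesia. Test compound or vehicle is given iv into the jugular vein at 5 mL/kg. At 0, 4 or 24 h, GR 73,632 (3 pmol) is infused icv via a needle 4.5 mm below bregma. Hind foot tapping is timed for 5 min after recovery. 3–9 animals per dose. ID50 by nonlinear least-squares regression of mean data.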
# Gerbillinae [4] = test: Inhibition of GR 73632-induced foot tapping in gerbils upon intravenous administration of compound after 24 hr; format: functional; settings: read-out: ID50 (the source's name); procedure, shortened: as §2
# Gerbillinae [5] = test: Inhibition of GR 73632-induced foot tapping in gerbils upon intravenous administration of compound after 4 hr; format: functional; settings: read-out: ID50 (the source's name); procedure, shortened: as §2
# Mustela putorius furo [6] = test: compound was tested for antiemetic action in ferret at 3 mg/kg after peroral administration followed by emetogen (apomorphine) challenge at 0.25 mg/kg, sc; format: functional
# Mustela putorius furo [7] = test: compound was tested for antiemetic action in ferret at 3 mg/kg after peroral administration followed by emetogen (morphine) challenge at 0.5 mg/kg, sc; format: functional
# Procedure, shortened: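 Male ferrets (1.0–2.0 kg) receive 3.0 mg/kg po in 0.5% Methocel or vehicle. 60 min later they get a sc emetogen: apomorphine or morphine 0.5 mg/kg. Retches and vomits are counted for 30 min versus vehicle controls. 4–7 animals per group.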
# Mustela putorius furo [8] = test: compound was tested for antiemetic action in ferret at 3 mg/kg after peroral administration followed by emetogen (cisplatin) challenge at 10 mg/kg, iv after 60 min
# Mustela putorius furo [9] = test: as above; remark: listed apart in the source
# Mustela putorius furo [10] = test: as above; remark: listed apart in the source
# Mustela putorius furo [11] = test: as above; remark: listed apart in the source
# Mustela putorius furo [12] = test: compound was tested for antiemetic action in ferret at 0.3 mg/kg after intravenous administration followed by emetogen (cisplatin) challenge at 10 mg/kg, iv after 3 min; format: functional
# Procedure, shortened: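 Male ferrets (1.0–2.0 kg) under halothane receive 0.3 mg/kg iv in PEG 300 vehicle, then cisplatin 10 mg/kg iv 3 min later. Retches and vomits are counted over 240 min and compared with vehicle controls. 4–7 animals per group.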
# Substance-P receptor, sequence (P25103 whole entry): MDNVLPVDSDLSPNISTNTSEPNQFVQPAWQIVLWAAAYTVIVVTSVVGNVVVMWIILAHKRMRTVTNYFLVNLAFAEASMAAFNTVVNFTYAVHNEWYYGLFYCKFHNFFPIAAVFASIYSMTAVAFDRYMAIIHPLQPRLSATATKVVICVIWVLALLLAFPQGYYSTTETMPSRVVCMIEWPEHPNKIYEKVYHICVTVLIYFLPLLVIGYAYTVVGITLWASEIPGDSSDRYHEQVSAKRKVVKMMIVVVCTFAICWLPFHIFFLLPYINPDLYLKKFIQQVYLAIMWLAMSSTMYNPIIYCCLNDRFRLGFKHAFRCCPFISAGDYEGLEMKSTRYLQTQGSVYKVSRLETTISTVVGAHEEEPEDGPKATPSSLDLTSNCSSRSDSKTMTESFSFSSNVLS
Structure (SMILES),IC50 (Substance-P receptor),ID90 (Cavia porcellus [1]),ED50 (Cavia porcellus [2]),ED50 (Gerbillinae [3]),ED50 (Gerbillinae [4]),ED50 (Gerbillinae [5]),other results
C[C@@H](O[C@H]1OCCN(Cc2n[nH]c(O)n2)[C@H]1c1ccccc1)c1cccc(C(F)(F)F)c1,0.27 nM,,,,,,
O=c1[nH]nc(CN2CCO[C@H](OCc3cc(C(F)(F)F)cc(C(F)(F)F)c3)[C@@H]2c2ccccc2)[nH]1,,5.4 mg/kg,0.006 mg/kg,0.85 mg/kg,2.88 mg/kg,,
COc1ccc(OC(F)(F)F)cc1CN[C@H]1CCCN[C@H]1c1ccccc1 (racemic),,>10 mg/kg,0.01 mg/kg,0.03 mg/kg,5.37 mg/kg,0.24 mg/kg,
COc1ccc(-n2nnnc2C(F)(F)F)cc1CN[C@H]1CCCN[C@H]1c1ccccc1 [VOFOPITANT],0.08 nM,>10 mg/kg,0.007 mg/kg,,,,
O=c1[nH]nc(CN2CCO[C@H](OCc3cc(C(F)(F)F)cc(C(F)(F)F)c3)[C@@H]2c2ccc(F)cc2)[nH]1,0.07 nM,2.3 mg/kg,0.008 mg/kg,0.3 mg/kg,1.24 mg/kg,0.07 mg/kg,
COc1ccc(-n2nnnc2C(F)(F)F)cc1CNC1CCCNC1c1ccccc1 (racemic),,,,0.04 mg/kg,> 10 mg/kg,0.02 mg/kg,
C[C@@H](O[C@H]1OCCN(Cc2n[nH]c(=O)[nH]2)[C@H]1c1ccc(F)cc1)c1cc(C(F)(F)F)cc(C(F)(F)F)c1 [APREPITANT],,1.8 mg/kg,0.008 mg/kg,0.36 mg/kg,0.33 mg/kg,0.04 mg/kg,Control retches (Mustela putorius furo [6]): 28.3; Control vomits (Mustela putorius furo [6]): 3.3; Retches (Mustela putorius furo [6]): 4.1; Vomits (Mustela putorius furo [6]): 0.7; Control retches (Mustela putorius furo [7]): 44.7; Control vomits (Mustela putorius furo [7]): 5.5; Retches (Mustela putorius furo [7]): 6; Vomits (Mustela putorius furo [7]): 0.5; Vomits (Mustela putorius furo [8]): 0.5; Control retches (Mustela putorius furo [9]): 154.8; Retches (Mustela putorius furo [10]): 2.8; Control vomits (Mustela putorius furo [11]): 22.3; Control retches (Mustela putorius furo [12]): 100; Control vomits (Mustela putorius furo [12]): 12.7; Retches (Mustela putorius furo [12]): 5.3; Vomits (Mustela putorius furo [12]): 1
C[C@@H](O[C@H]1OCCN(Cc2n[nH]c(=O)[nH]2)[C@H]1c1ccccc1)c1cc(C(F)(F)F)cc(C(F)(F)F)c1,0.88 nM,,,,,,
C[C@H](O[C@H]1OCCN(Cc2n[nH]c(O)n2)[C@H]1c1ccccc1)c1cc(C(F)(F)F)cc(C(F)(F)F)c1,0.09 nM,2.3 mg/kg,0.01 mg/kg,0.16 mg/kg,1.11 mg/kg,0.04 mg/kg,
C[C@@H](O[C@H]1OCCN(Cc2n[nH]c(O)n2)[C@H]1c1ccccc1)c1cc(F)cc(C(F)(F)F)c1,0.1 nM,,,,,,
